ARNT TACC3 PPI: ARNT/TACC3 interaction disruption. actives 0.66% (n = 390,000). Q9Y6A5. inhibition, % at 9.99 µM. AlphaScreen His-ARNT PAS-B/GST-TACC3 binding, luminescence; TACC3 fragment carries E629A point mutation. AID 623870;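 active = mean inhibition of replicates at least 50% and at least half of replicates each reaching 50%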
CAL PDZ FP-1: CAL PDZ (human) peptide binding inhibition; AID 602252; Q9HD26; actives 0.92% (n = 300,000); inhibition, % at 24.9 µM; purified CAL PDZ, TMR-peptide fluorescence polarization, 1 h;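 active = mean inhibition of at least 30% with at least half of replicates also reaching 30%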
DDE Tn7 FP inh: disrupts Tn7 cyclic peptide binding to fibrin D-Dimer-E complex; FP displacement of FITC-Tn7 peptide from fibrin DD(E); 0% = median of compound wells per plate; inhibition, % at 8.3 µM; P02675; actives 0.13% (n = 370,000); AID 720508;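 active = inhibition above the mean of compounds falling within the control limits plus 3 SD of them, cut at about 14% in these data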
Target sequence (P02675 whole entry, looked up): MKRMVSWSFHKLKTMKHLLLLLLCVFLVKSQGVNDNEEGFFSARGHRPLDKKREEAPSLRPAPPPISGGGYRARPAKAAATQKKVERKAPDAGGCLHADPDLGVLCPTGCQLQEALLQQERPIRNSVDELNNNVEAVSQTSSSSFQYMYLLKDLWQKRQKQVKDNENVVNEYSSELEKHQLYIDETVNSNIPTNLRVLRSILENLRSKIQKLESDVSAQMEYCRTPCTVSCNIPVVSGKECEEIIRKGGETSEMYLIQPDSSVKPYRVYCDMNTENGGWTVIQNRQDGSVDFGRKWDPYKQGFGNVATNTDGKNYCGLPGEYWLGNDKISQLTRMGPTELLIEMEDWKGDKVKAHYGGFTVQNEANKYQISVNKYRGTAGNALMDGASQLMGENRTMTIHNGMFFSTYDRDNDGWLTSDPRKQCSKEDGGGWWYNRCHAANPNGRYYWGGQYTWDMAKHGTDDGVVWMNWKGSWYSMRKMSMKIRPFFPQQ
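Test system: human clot-derived fibrin DD(E) complex / Quantity: 2 µM final DD(E) protein / Incubation: 10 min plus 3 h, room temperature / Measured by: fluorescence polarization / Benchmarks: high control of 10 µM Aha-Tn7 peptide / Replicates: singlicate testing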
CAL PDZ FP-2: human CAL PDZ-peptide interaction inhibition. purified CAL PDZ, TMR-peptide fluorescence polarization, 1 h. inhibition, % at 20 µM. actives 0.02% (n = 330,000). AID 504414;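 active = highest replicate inhibition of at least 40%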
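Material – purified CerCALP PDZ construct · Detection – FP readout, S and P plane fluorescence · Measure – percent inhibition from loss of millipolarization · Controls – unlabelled peptide for full inhibition, DMSO wells as neutral · Probe or stimulus – TMR-labelled reporter peptide T*-PRC34 bound in PDZ groove · Times – 1 h at RT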
DDE Tn6 FP inh: inhibitors of Tn6 peptide binding to human fibrin DD(E); actives 0.21% (n = 370,000); P02675; AID 720509; Fibrin DD(E) TRITC-Tn6 fluorescence polarization displacement; inhibition, % at 8.3 µM;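 active = inhibition above a per-campaign cutoff: mean of compounds within control limits plus 3 SD, cut at about 15% in these data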
GRK2 aptamer HTS: human GRK2 inhibition via aptamer displacement | P25098 | bead flow cytometry, FAM-aptamer displacement from GRK2 | actives 0.59% (n = 330,000) | inhibition of aptamer binding, % at 10 µM;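 active = inhibition of aptamer binding above 40%, roughly 3 SD of noise, on plates passing a quality check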;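 also: median bead fluorescence of bound FAM aptamer so fluorescent compounds give negative values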
GRK2 inh confirm: human GRK2 inhibition confirmation, cherry pick 1 | shares compounds with GRK2 aptamer HTS | bead-bound GRK2, FAM-aptamer displacement, flow cytometry | aptamer displacement, % at 10 µM | actives 4% (n = 2,000);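 active = aptamer displacement above 40%, near three times the noise of non-fluorescent compounds, on plates passing quality checks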;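 also: negative values mostly reflect intrinsic compound fluorescence rather than true enhancement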
Aptamer quench SP: quenches fluorescent RNA aptamer, GRK2 hit artifact; shares compounds with GRK2 aptamer HTS; Carboxyfluorescein RNA aptamer on beads, flow cytometry quenching; stronger effect = lower value; fluorescence response (% of DMSO), % at 10 µM; 2,000 tested, under 10 active; AID 504580;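 active = compounds that quench the bead-bound fluorescent RNA probe, cutting fluorescence to under half of the solvent control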;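 also: counterscreen run without GRK2 so only probe quenching by compound is measured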
GRK2 confirm 2: confirmation of human GRK2 inhibitors binding RNA aptamer site; 360 tested, under 10 active; AID 504782; bead-bound GRK2, FAM-aptamer displacement, flow cytometry; shares compounds with GRK2 aptamer HTS; inhibition of aptamer binding, % at 10 µM;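 active = inhibition of aptamer binding above 40%, about triple the noise seen with nonglowing compounds, on plates passing quality control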;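 also: negative values mostly come from compounds that fluoresce themselves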
FAM quench SP: aptamer fluorescence quenching in GRK2 counter-screen. shares compounds with GRK2 aptamer HTS. carboxyfluorescein RNA aptamer beads, flow cytometry quenching; stronger effect = lower value. fluorescence response vs DMSO, % at 10 µM. 360 tested, under 10 active. AID 588494;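 active = response vs DMSO under 50%, meaning signal dropped by over half, treated as fluorescence quencher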;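 also: labelled aptamer on streptavidin beads without GRK2 as a quench counter-screen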
Numbers stand for hits. Shown are actives, neighbours in structure and some others; about 1.8% of the full set was active somewhere.

For CC(=O)c1cccc(NC(=O)c2cc(-c3cccs3)on2)c1 the results were CAL PDZ FP-1 inactive, DDE Tn7 FP inh inactive, CAL PDZ FP-2 inactive, DDE Tn6 FP inh inactive, GRK2 aptamer HTS inactive, GRK2 inh confirm inactive and Aptamer quench SP inactive.
`C(=N\NC1=Nc2cccc3cccc1c23)/c1ccccc1` gave ARNT TACC3 PPI inactive, CAL PDZ FP-1 inactive, DDE Tn7 FP inh inactive, CAL PDZ FP-2 inactive, DDE Tn6 FP inh inactive and GRK2 aptamer HTS inactive.
Screening CC(C)Cn1c(N)c(C(=O)NCCN2CCOCC2)c2nc3ccccc3nc21 returned ARNT TACC3 PPI inactive, CAL PDZ FP-1 inactive, DDE Tn7 FP inh inactive, CAL PDZ FP-2 inactive, DDE Tn6 FP inh inactive and GRK2 aptamer HTS inactive.
For CC(=O)c1ccc(S(=O)(=O)N2CCN(C(=O)C(=O)c3cccc(C(F)(F)F)c3)CC2)cc1 the results were DDE Tn7 FP inh inactive and DDE Tn6 FP inh inactive.
`O=C(NCCS(=O)(=O)NC1CCCC1)c1ccc(F)cc1` gave ARNT TACC3 PPI inactive, CAL PDZ FP-1 inactive, DDE Tn7 FP inh inactive, CAL PDZ FP-2 inactive, DDE Tn6 FP inh inactive and GRK2 aptamer HTS inactive.
Screening COc1cc(OC)cc(C(=O)Nc2cccc(-c3ccc(N4CCOCC4)nn3)c2)c1 returned CAL PDZ FP-1 inactive, DDE Tn7 FP inh inactive, CAL PDZ FP-2 inactive, DDE Tn6 FP inh inactive and GRK2 aptamer HTS inactive.
`Cc1ccc(C(=O)O)cc1N1CCCC1=O` gave ARNT TACC3 PPI inactive, CAL PDZ FP-1 inactive, DDE Tn7 FP inh inactive, CAL PDZ FP-2 inactive, DDE Tn6 FP inh inactive, GRK2 aptamer HTS 61, GRK2 inh confirm inactive and Aptamer quench SP inactive.
CCCNC(=O)NC(=O)CSc1nnc(-c2ccncc2)n1CC was read as ARNT TACC3 PPI inactive, CAL PDZ FP-1 inactive, DDE Tn7 FP inh inactive, CAL PDZ FP-2 inactive, DDE Tn6 FP inh inactive, GRK2 aptamer HTS 61, GRK2 inh confirm inactive and Aptamer quench SP inactive.
For CCC(=O)Nc1ccccc1C(=O)C(=O)Nc1ccccc1 the results were CAL PDZ FP-1 inactive, DDE Tn7 FP inh inactive, CAL PDZ FP-2 inactive, DDE Tn6 FP inh inactive, GRK2 aptamer HTS inactive, GRK2 inh confirm inactive and Aptamer quench SP inactive.
Cc1c(NS(=O)(=O)c2ccc3[nH]c(=O)[nH]c3c2)c(=O)n(-c2ccccc2)n1C was read as ARNT TACC3 PPI inactive, CAL PDZ FP-1 inactive, DDE Tn7 FP inh inactive, CAL PDZ FP-2 inactive, DDE Tn6 FP inh inactive, GRK2 aptamer HTS 75, GRK2 inh confirm inactive and Aptamer quench SP inactive.
For N#CCc1ccc(NS(=O)(=O)c2ccc(C3CCCCC3)cc2)cc1 the results were ARNT TACC3 PPI inactive, DDE Tn7 FP inh inactive, CAL PDZ FP-2 inactive, DDE Tn6 FP inh inactive, GRK2 aptamer HTS 78, GRK2 inh confirm inactive and Aptamer quench SP inactive.
Screening Cc1cc(C(=O)NNC(=O)Nc2ccc(Cl)cc2)no1 returned ARNT TACC3 PPI inactive, DDE Tn7 FP inh inactive, CAL PDZ FP-2 inactive, DDE Tn6 FP inh inactive and GRK2 aptamer HTS inactive.
`CN(C)S(=O)(=O)c1ccc(C(=O)NCc2ccco2)cc1` gave ARNT TACC3 PPI inactive, CAL PDZ FP-1 inactive, DDE Tn7 FP inh inactive, CAL PDZ FP-2 inactive, DDE Tn6 FP inh inactive and GRK2 aptamer HTS inactive.
Screening C/C(=N\Nc1nc(N)cc(Cl)n1)c1ccc(Cl)c(Cl)c1 returned ARNT TACC3 PPI inactive, DDE Tn7 FP inh inactive, CAL PDZ FP-2 inactive, DDE Tn6 FP inh inactive and GRK2 aptamer HTS inactive.
Screening CO[C@@H]1CN(C)C(=O)c2cc(NS(=O)(=O)c3cccc(F)c3)ccc2OC[C@@H](C)N(C(=O)Cc2cccnc2)C[C@@H]1C returned ARNT TACC3 PPI inactive.
Cc1ccc(S(=O)(=O)NCC(=O)OCC(=O)NC2CCCCC2)cc1 was read as ARNT TACC3 PPI inactive, CAL PDZ FP-1 inactive, DDE Tn7 FP inh inactive, CAL PDZ FP-2 inactive, DDE Tn6 FP inh inactive and GRK2 aptamer HTS inactive.
`Cc1ccc(C(=O)Nc2cccc(-c3ccc(N4CCOCC4)nn3)c2)cc1` gave CAL PDZ FP-1 inactive, DDE Tn7 FP inh inactive, CAL PDZ FP-2 inactive, DDE Tn6 FP inh inactive, GRK2 aptamer HTS inactive, GRK2 inh confirm inactive and Aptamer quench SP inactive.
CCCN(CCC)S(=O)(=O)c1ccc(C(=O)NCc2ccco2)cc1 was read as ARNT TACC3 PPI inactive, CAL PDZ FP-1 inactive, DDE Tn7 FP inh inactive, CAL PDZ FP-2 inactive, DDE Tn6 FP inh inactive, GRK2 aptamer HTS 64.0, GRK2 inh confirm inactive and Aptamer quench SP inactive.
For Cc1ccc(CNC(=O)C2CCCN(S(=O)(=O)c3ccc(-n4cnnn4)cc3)C2)cc1 (stereo not drawn) the results were ARNT TACC3 PPI inactive, CAL PDZ FP-1 inactive, DDE Tn7 FP inh inactive, CAL PDZ FP-2 inactive, DDE Tn6 FP inh inactive, GRK2 aptamer HTS inactive, GRK2 inh confirm inactive and Aptamer quench SP inactive.
For Cc1csc2c(N3CCN(C(=O)c4ccc(C(C)(C)C)cc4)CC3)ncnc12 the results were ARNT TACC3 PPI inactive, CAL PDZ FP-1 inactive, DDE Tn7 FP inh inactive, CAL PDZ FP-2 inactive, DDE Tn6 FP inh inactive and GRK2 aptamer HTS inactive.
For CC(=O)N[C@H]1CC[C@@H](CCNC(=O)C2CC2)O[C@H]1CO the results were ARNT TACC3 PPI inactive.
`Cc1ccc(S(=O)(=O)N2CCN(C(=O)c3cc4c(s3)CCCC4)CC2)c(C)c1` gave ARNT TACC3 PPI inactive, CAL PDZ FP-1 inactive, DDE Tn7 FP inh inactive, CAL PDZ FP-2 inactive, DDE Tn6 FP inh inactive, GRK2 aptamer HTS 49.0, GRK2 inh confirm inactive and Aptamer quench SP inactive.
CNC(=O)c1ccsc1NC(=O)CS(=O)(=O)c1ccccc1 was read as ARNT TACC3 PPI inactive, CAL PDZ FP-1 inactive, DDE Tn7 FP inh inactive, CAL PDZ FP-2 inactive, DDE Tn6 FP inh inactive, GRK2 aptamer HTS inactive, GRK2 confirm 2 inactive and FAM quench SP inactive.
For Cc1nc(SCC(=O)NCc2ccco2)[nH]c(=O)c1C the results were ARNT TACC3 PPI inactive, CAL PDZ FP-1 inactive, DDE Tn7 FP inh inactive, CAL PDZ FP-2 inactive, DDE Tn6 FP inh inactive, GRK2 aptamer HTS inactive, GRK2 confirm 2 inactive and FAM quench SP inactive.
